Screening results deposited in PubChem by several laboratories.
Hits are enriched below; roughly 2.9% of the tested compounds scored in any of these assays.
EBNA-1 inhibitor – blocks EBNA-1 binding to DNA. EBNA-1 DNA binding, fluorescence polarization. inhibition, % at 14.8 µM. hit rate 0.34% among 300,000. AID 1950; in the data active = inhibition above about 28%
ZTA DNA inh – blocks Epstein-Barr virus ZTA, an EBNA-1 counter-screen; hit rate 0.15% among 320,000; ZTA-DNA binding, fluorescence polarization; AID 2234; inhibition, % at 11 µM; in the data active = inhibition above about 33%
Target sequence (P03206 whole entry, looked up): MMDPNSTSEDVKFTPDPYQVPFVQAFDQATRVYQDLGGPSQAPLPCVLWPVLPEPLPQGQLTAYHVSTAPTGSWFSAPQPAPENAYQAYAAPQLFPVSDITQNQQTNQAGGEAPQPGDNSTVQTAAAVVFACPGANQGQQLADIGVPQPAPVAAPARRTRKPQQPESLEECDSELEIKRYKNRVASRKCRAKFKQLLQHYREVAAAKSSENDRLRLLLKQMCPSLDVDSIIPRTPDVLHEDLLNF
Apaf-1 inh – inhibitors of human Apaf-1 apoptosome | O14727 | reconstituted apoptosome caspase-3 activity, DEVD-Rh110 fluorescence | inhibition, % at 20 µM | AID 489030 | hit rate 0.71% among 330,000; active = inhibition of at least 40% at 20 µM
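Material: cell-free apoptosome with Apaf-1, procaspase-3 and caspase-9; Buffer or medium: Hepes pH 7.5 with detergent and BSA; Reagent: cytochrome c trigger plus (Z-DEVD)2-Rh110 caspase-3 substrate; Times: compound with Apaf-1, dATP, procaspase-3 30 min, then 50 min reaction, room temperature; Technique: Rh110 fluorescence intensity.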
UBC13 inh – blocks human UBC13 polyubiquitin chain formation; TR-FRET; hit rate 0.47% among 330,000; P61088; inhibition, % at 20 µM; in the data active = inhibition above about 45%, passing the limit was not always enough
Target sequence (P61088 whole entry, looked up): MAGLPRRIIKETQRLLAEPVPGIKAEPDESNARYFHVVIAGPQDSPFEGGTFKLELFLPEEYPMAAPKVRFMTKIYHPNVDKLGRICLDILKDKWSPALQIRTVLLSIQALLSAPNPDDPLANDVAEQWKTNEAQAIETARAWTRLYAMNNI
PfG6PD inh – PfG6PD (Plasmodium falciparum) enzyme inhibition | PfGluPho enzyme, NADPH resazurin-diaphorase fluorescence | inhibition, % at 20 µM | hit rate 0.78% among 350,000 | AID 504690;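 active = inhibition reaching at least a set limit at 20 µM in the primary screen, cut at about 59% in these data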
M18AAP inhibitor – PfM18AAP enzyme inhibition; recombinant PfM18AAP, H-Glu-NHMec fluorogenic cleavage; inhibition, % at 7.35 µM; hit rate 1.2% among 290,000;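 active = inhibition above the campaign mean inhibition over all tested compounds plus 3 SD, cut at about 28% in these data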
Apaf-1 inh conf – Apaf-1 inhibition, single-dose confirmed; reconstituted apoptosome, caspase-3 DEVD-Rh110 fluorescence; hit rate 25% among 1,800; shares compounds with Apaf-1 inh; inhibition, % at 20 µM;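 active = mean inhibition of at least 40% at 20 µM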
Rh110 interf inh – interferes with Rh110 fluorescence, flagging false Apaf-1 inhibitors. shares compounds with Apaf-1 inh. Rh110 fluorescence interference, quenched caspase reaction. activation (fluorescence interference), % at 20 µM. 1,800 tested, under 10 active;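 active = signal rise of 40% or more at 20 µM, treated as a fluorescence artifact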
Apaf1 inh interf – Apaf-1 inhibitor counter-screen fluorescence artifact | IC50, µM | 460 tested, under 10 active | shares compounds with Apaf-1 inh | fluorescence interference counterscreen, Apaf-1 assay format; call rule not given here
Of the large screens only hits and unclear results are named; the others gave an inactive call (follow-up assays come after a bar, where shown).

Cc1ccc(N2C(=O)Nc3ccccc3C2(O)C(=O)N2CCN(c3ccccn3)CC2)cc1C (stereo unspecified)	none
CCOC(=O)c1cnn(-c2c(Cc3ccccc3)c(C)nc3c(-c4ccccc4)c(C)nn23)c1N	Apaf-1 inh 62 | Apaf-1 inh conf 55 | Rh110 interf inh inactive | Apaf1 inh interf inactive
O=C(NCCO)/C(=C\c1cccc([N+](=O)[O-])c1)NC(=O)c1cccs1	none (no result: EBNA-1 inhibitor, ZTA DNA inh, Apaf-1 inh, UBC13 inh, M18AAP inhibitor)
CC1CCCC(NC(=O)COC(=O)CCC2CCCC2)C1C (stereo unspecified)	none
COc1ccc(CCNC(=O)CSc2ncn[nH]2)cc1	none
COc1ccc(-c2sc3ccc(OC)cc3c2-c2ccc(OCCN3CCOCC3)cc2)cc1	none (no result: EBNA-1 inhibitor, ZTA DNA inh, UBC13 inh, M18AAP inhibitor)
Cc1cccc(Nc2ncnc(N)c2[N+](=O)[O-])n1	none
COc1ccc(CCN(C)C(=O)C2CC(=O)N(Cc3ccc(C)cc3)C2)cc1OC (stereo unspecified)	Apaf-1 inh 55.8 (no result: EBNA-1 inhibitor, M18AAP inhibitor) | Apaf-1 inh conf inactive | Rh110 interf inh inactive
Nc1ccc2nn(-c3ccccc3)nc2c1	Apaf-1 inh 93 (no result: EBNA-1 inhibitor, ZTA DNA inh) | Apaf-1 inh conf inactive | Rh110 interf inh inactive
Nc1ccc2nn(-c3cccc4ccccc34)nc2c1	Apaf-1 inh 96 | Apaf-1 inh conf 75 | Rh110 interf inh inactive | Apaf1 inh interf inactive
COCCCN1C(=O)C(O)=C(C(=O)c2ccco2)C1c1ccccc1 (stereo unspecified)	none
CC1CCN(CCc2nc3cc(NC(=O)COc4ccccc4)ccc3n2C)CC1	Apaf-1 inh 52.4 | Apaf-1 inh conf inactive | Rh110 interf inh inactive
CCCCNc1c(-c2ccc(SC(C)CC)cc2)nc2cnccn12 (stereo unspecified)	Apaf-1 inh 59.9 (no result: EBNA-1 inhibitor, ZTA DNA inh, M18AAP inhibitor) | Apaf-1 inh conf 46.3 | Rh110 interf inh inactive | Apaf1 inh interf inactive
CCCCC[n+]1ccn(C2=C([O-])c3ccccc3C(=O)/C2=N\S(=O)(=O)c2ccc(Cl)cc2)c1	Apaf-1 inh 70 | Apaf-1 inh conf 54 | Rh110 interf inh inactive | Apaf1 inh interf inactive
CCC1(CC)SCCNC1=O	none (no result: EBNA-1 inhibitor, ZTA DNA inh, Apaf-1 inh, UBC13 inh, M18AAP inhibitor)
CCc1ccc2cccc3c2c1N=CN3C	Apaf-1 inh 86.6 (no result: M18AAP inhibitor) | Apaf-1 inh conf inactive | Rh110 interf inh inactive
CCSC1=C(C#N)C(c2ccccc2OC)CC(=O)N1 (stereo unspecified)	none
O=C1NC(=S)N/C1=C/c1cc2c(cc1[N+](=O)[O-])OCO2	Apaf-1 inh 88 | Apaf-1 inh conf 81 | Rh110 interf inh inactive | Apaf1 inh interf inactive
CCOCCCn1c(SCC(=O)Nc2cc(C(C)(C)C)nn2-c2ccccc2)nc2ccccc2c1=O	Apaf-1 inh 40.4 | Apaf-1 inh conf inactive | Rh110 interf inh inactive
CCOC(=O)c1c(NC(=O)c2cccs2)sc(C)c1CC	Apaf-1 inh 51 | Apaf-1 inh conf inactive | Rh110 interf inh inactive
O=C1C(Cl)=C(NCCN2CCCCC2)C(=O)c2ccccc21	Apaf-1 inh 68 | Apaf-1 inh conf 79 | Rh110 interf inh inactive | Apaf1 inh interf inactive
Cc1cc2cc(CNS(=O)(=O)c3ccccc3)ccc2n1C	Apaf-1 inh 61 | Apaf-1 inh conf inactive | Rh110 interf inh inactive
COc1ccc2cc(S(=O)(=O)N3CCCC(C)C3)ccc2c1 (stereo unspecified)	none
Oc1ccc(C=Nc2cccc3ncccc23)c(O)c1	Apaf-1 inh 86.7 | Apaf-1 inh conf inactive | Rh110 interf inh inactive
Nc1ncnc2c1ncn2[C@@H]1O[C@H](CNCC(O)CO)[C@@H](O)[C@H]1O (stereo partly specified)	none (no result: EBNA-1 inhibitor, ZTA DNA inh, UBC13 inh, M18AAP inhibitor)
CC1CSc2ccccc2NC1=S (stereo unspecified)	none
CN(C)S(=O)(=O)n1cnc([C@@H]2[C@@H]3C(=O)OC[C@@H]3C[C@]23N=CN(Cc2ccccc2)C3=O)c1	none (no result: EBNA-1 inhibitor, M18AAP inhibitor)
CCCCCCN1C[C@@H](O)[C@H](n2cc(-c3ccc(F)cc3)nn2)C[C@@H]1c1ccccc1	none (no result: EBNA-1 inhibitor, ZTA DNA inh, Apaf-1 inh, UBC13 inh, M18AAP inhibitor)
